≈ marks a conversion by molar mass, not a printed value.
What was measured:
Bacillus anthracis [1] = test: Antimicrobial activity against Bacillus anthracis str. Ames infected in BALB/c mouse prophylaxis model assessed as mouse survival at 120 mg/kg, ip administered 48 hrs post infection every 72 hrs for 14 days measured after 42 days; type: functional; details: route intraperitoneal
Bacillus anthracis [2] = test: Antimicrobial activity against Bacillus anthracis str. Ames infected in BALB/c mouse prophylaxis model assessed as mouse survival at 120 mg/kg, ip administered 36 hrs post infection every 72 hrs for 14 days measured after 42 days; type: functional; details: route intraperitoneal
Bacillus anthracis [3] = test: Antimicrobial activity against Bacillus anthracis str. Ames infected in BALB/c mouse prophylaxis model assessed as mouse survival at 60 mg/kg, ip administered 48 hrs post infection every 36 hrs for 14 days measured after 42 days; type: functional; details: route intraperitoneal
Bacillus anthracis [4] = test: Antimicrobial activity against Bacillus anthracis str. Ames infected in BALB/c mouse prophylaxis model assessed as mouse survival at 60 mg/kg, ip administered 36 hrs post infection every 36 hrs for 14 days measured after 42 days; type: functional; details: route intraperitoneal
Bacillus anthracis [5] = test: Antimicrobial activity against Bacillus anthracis str. Ames infected in BALB/c mouse assessed as mouse survival at 30 mg/kg, ip bid administered 24 hrs post infection for 14 days measured after 42 days; type: functional; details: route intraperitoneal
Bacillus anthracis [6] = test: Antimicrobial activity against Bacillus anthracis str. Ames infected in BALB/c mouse prophylaxis model assessed as mouse survival at >=30 mg/kg, ip administered 24 hrs post infection every 36 hrs for 14 days measured after 42 days; type: functional
[7] = Ratio of fAUC in ICR mouse at 5 mg/kg, ip to MIC against Bacillus anthracis Ames; type: functional; details: route intraperitoneal
Method in brief: (§1)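 Female ICR mice (23 to 27 g) received a single i.p. dose of 5 or 20 mg/kg in 5% glucose. Plasma was taken by cardiac puncture from 0.08 to 144 h, with 3 mice per dose and time point. Total drug was measured by microbiological agar diffusion, and parameters were derived noncompartmentally. Free values assume 1.6% unbound and are divided by the Ames-strain MIC.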

Bacillus anthracis [8] = test: Antimicrobial activity against Bacillus anthracis str. Ames infected in BALB/c mouse prophylaxis model assessed as mouse survival at >=15 mg/kg, ip administered 24 hrs post infection every 36 hrs for 14 days measured after 42 days; type: functional
Mus musculus [9] = test: T>MIC in ICR mouse at 20 mg/kg, ip; type: ADME, organism-based; design: dose 20 mg/kg, route intraperitoneal; details: in vivo
[10] = Ratio of fCmax in ICR mouse at 5 mg/kg, ip after 2 hrs to MIC for Bacillus anthracis Ames; type: functional; details: route intraperitoneal; method in brief: as §1
Mus musculus [11] = test: T>MIC in ICR mouse at 5 mg/kg, ip; type: ADME, organism-based; design: dose 5 mg/kg, route intraperitoneal; details: in vivo
[12] = AUC (0-infinity) in ICR mouse at 20 mg/kg, iv; type: ADME, organism-based; design: time infinity, dose 20 mg/kg, route intravenous; details: plasma
Method in brief: (§2)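 Female ICR mice, 23 to 27 g, given single 5 or 20 mg/kg doses i.p. or i.v. (tail vein) in 5% glucose. Plasma was taken by cardiac puncture under halothane at 0.08 to 144 h, with 3 mice per route, dose and time point. Total drug was measured by microbiological agar diffusion assay; parameters came from noncompartmental analysis.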

[13] = AUC (0-infinity) in ICR mouse at 20 mg/kg, ip; type: ADME, organism-based; design: time infinity, dose 20 mg/kg, route intraperitoneal; details: plasma; method in brief: as §2
[14] = AUC (0-infinity) in ICR mouse at 5 mg/kg, iv; type: ADME, organism-based; design: time infinity, dose 5 mg/kg, route intravenous; details: plasma; method in brief: as §2
[15] = Plasma concentration in ICR mouse at 20 mg/kg, ip after 6 days; type: ADME, organism-based; design: dose 20 mg/kg, route intraperitoneal; method in brief: as §2
[16] = AUC (0-infinity) in ICR mouse at 5 mg/kg, ip; type: ADME, organism-based; design: dose 5 mg/kg, route intraperitoneal, time infinity; details: plasma; method in brief: as §2
[17] = Half life in ICR mouse at 20 mg/kg, ip; type: ADME, organism-based; design: dose 20 mg/kg, route intraperitoneal; details: in vivo; method in brief: as §2
[18] = Cmax in ICR mouse at 20 mg/kg, ip after 2 hrs; type: ADME, organism-based; design: dose 20 mg/kg, route intraperitoneal; details: in vivo; method in brief: as §2
[19] = Half life in ICR mouse at 5 mg/kg, ip; type: ADME, organism-based; design: dose 5 mg/kg, route intraperitoneal; details: in vivo; method in brief: as §2
[20] = Cmax in ICR mouse at 5 mg/kg, ip after 2 hrs; type: ADME, organism-based; design: dose 5 mg/kg, route intraperitoneal; details: in vivo; method in brief: as §2
Bacillus anthracis [21] = test: Antimicrobial activity against Bacillus anthracis str. Ames after 18-24 hrs by broth microdilution method; type: functional
[22] = AUC in patient with skin and soft tissue infections at 1000 mg, iv after 7 days; type: ADME, organism-based; details: human, plasma
Bacillus anthracis [23] = test: Antimicrobial activity against Bacillus anthracis after 18-24 hrs by broth microdilution method; type: functional
[24] = Ratio of fCmax in ICR mouse at 20 mg/kg, ip single dose after 2 hrs to MIC for Bacillus anthracis Ames; type: functional; details: route intraperitoneal; method in brief: as §1
[25] = Ratio of fAUC in ICR mouse at 20 mg/kg, ip to MIC against Bacillus anthracis Ames; type: functional; details: route intraperitoneal; method in brief: as §1
Mus musculus [26] = test: fCmax in ICR mouse at 5 mg/kg, ip after 2 hrs; type: ADME, organism-based; design: dose 5 mg/kg, route intraperitoneal; details: in vivo
Mus musculus [27] = test: fCmax in ICR mouse at 20 mg/kg, ip after 2 hrs; type: ADME, organism-based; design: dose 20 mg/kg, route intraperitoneal; details: in vivo
Mus musculus [28] = test: fAUC in ICR mouse at 5 mg/kg, ip; type: ADME, organism-based; design: dose 5 mg/kg, route intraperitoneal; details: in vivo
Mus musculus [29] = test: fAUC in ICR mouse at 20 mg/kg, ip; type: ADME, organism-based; design: dose 20 mg/kg, route intraperitoneal; details: in vivo

For CN[C@H]1C(=O)N[C@@H]2Cc3ccc(cc3)Oc3cc4cc(c3O[C@@H]3O[C@H](C(=O)O)[C@@H](O)[C@H](O)[C@H]3NC(=O)CCCCCCCCC(C)C)Oc3ccc(cc3Cl)[C@@H](O)[C@@H]3NC(=O)[C@H](NC(=O)[C@@H]4NC(=O)[C@@H](NC2=O)c2cc(cc(O)c2Cl)Oc2cc1ccc2O)c1ccc(O)c(c1)-c1c(O[C@H]2O[C@H](CO)[C@@H](O)[C@H](O)[C@@H]2O)cc(O)cc1[C@@H](C(=O)NCCCN(C)C)NC3=O [DALBAVANCIN], the Activity (Bacillus anthracis [1]) was 70%, the Activity (Bacillus anthracis [2]) was 70% and the Activity (Bacillus anthracis [3]) was 70%. The Activity (Bacillus anthracis [4]) was 70%, the Activity (Bacillus anthracis [5]) was 100% and the Activity (Bacillus anthracis [6]) was 80%. For the same compound, the Ratio [7] was 46.7, the Activity (Bacillus anthracis [8]) was 80% and the “T>MIC” value (Mus musculus [9]) was 38 h. The Ratio [10] was 4, the “T>MIC” value (Mus musculus [11]) was 17.8 h and the AUC(0-inf) [12] was 1070 µg·h/mL. The AUC(0-inf) [13] was 848 µg·h/mL, the AUC(0-inf) [14] was 200 µg·h/mL and the concentration at 144 h [15] was at least 400 ng/mL. It also gave an AUC(0-inf) [16] of 176 µg·h/mL, a half-life [17] of 53.4 h and a Cmax [18] of 71300 ng/mL. It also gave a half-life [19] of 53.4 h, a Cmax [20] of 15200 ng/mL and an MIC (Bacillus anthracis [21]) of 0.06 µg/mL (≈ 0.033 µM). It also gave an AUC at 168 h [22] of 756 µg·h/mL, an MIC50 (Bacillus anthracis [23]) of 0.06 µg/mL (≈ 0.033 µM) and an MIC90 (Bacillus anthracis [23]) of 0.25 µg/mL (≈ 0.138 µM). The Ratio [24] was 19, the Ratio [25] was 227 and the fCmax (Mus musculus [26]) was 0.24 mg/L. The fCmax (Mus musculus [27]) was 1.14 mg/L, the fAUC (Mus musculus [28]) was 2.8 µg·h/mL and the fAUC (Mus musculus [29]) was 13.6 µg·h/mL.

For CN[C@H](CC(C)C)C(=O)N[C@H]1C(=O)N[C@@H](CC(N)=O)C(=O)N[C@H]2C(=O)N[C@H]3C(=O)N[C@H](C(=O)N[C@H](C(=O)O)c4cc(O)cc(O)c4-c4cc3ccc4O)[C@H](O)c3ccc(c(Cl)c3)Oc3cc2cc(c3O[C@@H]2O[C@H](CO)[C@@H](O)[C@H](O)[C@H]2O[C@H]2C[C@](C)(N)[C@H](O)[C@H](C)O2)Oc2ccc(cc2Cl)[C@H]1O [VANCOMYCIN], the MIC (Bacillus anthracis [23]) was 2 µg/mL (≈ 1.38 µM).
